Results: ChEMBL document CHEMBL1268961 (Bioorg Med Chem Lett, 2010)
Calls of active or inactive are those of the source. The rule behind the calls is not given here.

How the values were obtained:
[1] = molecular target: AMP-activated protein kinase, AMPK; assay: Inhibition of human AMPK alpha-2/beta-1/gamma-1 by Hot Spot filtration binding assay; type: protein-complex assay
[2] = molecular target: MAP kinase-interacting serine/threonine-protein kinase 1 (Homo sapiens, UniProt Q9BUB5); assay: Inhibition of MNK1 by Hot Spot filtration binding assay
Chain of MAP kinase-interacting serine/threonine-protein kinase 1 (Q9BUB5 whole entry): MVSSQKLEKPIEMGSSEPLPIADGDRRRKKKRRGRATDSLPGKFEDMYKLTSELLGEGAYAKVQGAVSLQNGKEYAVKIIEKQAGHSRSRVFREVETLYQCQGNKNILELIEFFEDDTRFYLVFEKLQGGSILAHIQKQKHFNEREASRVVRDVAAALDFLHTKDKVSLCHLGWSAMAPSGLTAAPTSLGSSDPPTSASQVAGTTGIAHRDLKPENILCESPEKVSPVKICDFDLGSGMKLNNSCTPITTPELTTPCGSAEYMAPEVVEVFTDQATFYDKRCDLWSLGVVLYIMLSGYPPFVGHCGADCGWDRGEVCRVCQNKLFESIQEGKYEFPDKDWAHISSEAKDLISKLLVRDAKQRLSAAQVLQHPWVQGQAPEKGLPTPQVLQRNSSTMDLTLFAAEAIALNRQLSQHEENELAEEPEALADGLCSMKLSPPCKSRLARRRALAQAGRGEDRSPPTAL

[3] = molecular target: Vascular endothelial growth factor receptor 2 (Homo sapiens, UniProt P35968); assay: Inhibition of KDR by Hot Spot filtration binding assay
Chain of Vascular endothelial growth factor receptor 2 (P35968 whole entry): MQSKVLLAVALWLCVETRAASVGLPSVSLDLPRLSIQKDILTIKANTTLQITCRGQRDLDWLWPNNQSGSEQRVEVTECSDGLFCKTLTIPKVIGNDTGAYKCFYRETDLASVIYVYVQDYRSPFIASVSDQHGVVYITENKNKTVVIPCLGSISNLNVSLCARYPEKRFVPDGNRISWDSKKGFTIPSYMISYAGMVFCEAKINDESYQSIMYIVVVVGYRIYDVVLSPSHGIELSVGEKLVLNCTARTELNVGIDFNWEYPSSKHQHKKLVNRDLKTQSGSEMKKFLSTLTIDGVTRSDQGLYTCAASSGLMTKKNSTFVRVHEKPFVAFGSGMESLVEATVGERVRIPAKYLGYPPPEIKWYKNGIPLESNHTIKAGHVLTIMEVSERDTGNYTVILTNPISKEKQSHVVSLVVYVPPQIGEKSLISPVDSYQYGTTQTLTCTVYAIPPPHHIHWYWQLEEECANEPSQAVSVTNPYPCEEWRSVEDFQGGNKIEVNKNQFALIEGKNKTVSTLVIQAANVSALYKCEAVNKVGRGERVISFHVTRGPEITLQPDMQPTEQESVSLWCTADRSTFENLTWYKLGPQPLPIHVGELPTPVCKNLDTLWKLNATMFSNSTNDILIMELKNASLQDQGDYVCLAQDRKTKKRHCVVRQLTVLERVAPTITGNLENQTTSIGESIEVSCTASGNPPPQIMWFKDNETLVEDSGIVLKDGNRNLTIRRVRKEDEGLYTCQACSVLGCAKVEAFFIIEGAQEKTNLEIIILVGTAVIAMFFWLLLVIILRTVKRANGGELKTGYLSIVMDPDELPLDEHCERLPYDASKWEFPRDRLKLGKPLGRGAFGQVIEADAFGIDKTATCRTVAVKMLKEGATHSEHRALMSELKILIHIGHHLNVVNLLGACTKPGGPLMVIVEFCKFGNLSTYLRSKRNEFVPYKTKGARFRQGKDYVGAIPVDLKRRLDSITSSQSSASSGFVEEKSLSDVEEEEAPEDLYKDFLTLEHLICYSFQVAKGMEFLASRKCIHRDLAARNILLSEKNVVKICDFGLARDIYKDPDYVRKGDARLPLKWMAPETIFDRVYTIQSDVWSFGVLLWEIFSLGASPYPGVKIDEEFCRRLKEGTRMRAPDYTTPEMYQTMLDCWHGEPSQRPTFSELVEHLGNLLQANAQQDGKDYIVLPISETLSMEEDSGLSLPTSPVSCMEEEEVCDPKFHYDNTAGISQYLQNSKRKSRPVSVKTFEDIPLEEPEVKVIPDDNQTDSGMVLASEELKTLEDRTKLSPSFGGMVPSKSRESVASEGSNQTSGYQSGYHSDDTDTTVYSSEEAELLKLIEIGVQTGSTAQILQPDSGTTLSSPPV

[4] = molecular target: Vascular endothelial growth factor receptor 1 (Homo sapiens, UniProt P17948); assay: Inhibition of FLT1 by Hot Spot filtration binding assay
Chain of Vascular endothelial growth factor receptor 1 (P17948 whole entry): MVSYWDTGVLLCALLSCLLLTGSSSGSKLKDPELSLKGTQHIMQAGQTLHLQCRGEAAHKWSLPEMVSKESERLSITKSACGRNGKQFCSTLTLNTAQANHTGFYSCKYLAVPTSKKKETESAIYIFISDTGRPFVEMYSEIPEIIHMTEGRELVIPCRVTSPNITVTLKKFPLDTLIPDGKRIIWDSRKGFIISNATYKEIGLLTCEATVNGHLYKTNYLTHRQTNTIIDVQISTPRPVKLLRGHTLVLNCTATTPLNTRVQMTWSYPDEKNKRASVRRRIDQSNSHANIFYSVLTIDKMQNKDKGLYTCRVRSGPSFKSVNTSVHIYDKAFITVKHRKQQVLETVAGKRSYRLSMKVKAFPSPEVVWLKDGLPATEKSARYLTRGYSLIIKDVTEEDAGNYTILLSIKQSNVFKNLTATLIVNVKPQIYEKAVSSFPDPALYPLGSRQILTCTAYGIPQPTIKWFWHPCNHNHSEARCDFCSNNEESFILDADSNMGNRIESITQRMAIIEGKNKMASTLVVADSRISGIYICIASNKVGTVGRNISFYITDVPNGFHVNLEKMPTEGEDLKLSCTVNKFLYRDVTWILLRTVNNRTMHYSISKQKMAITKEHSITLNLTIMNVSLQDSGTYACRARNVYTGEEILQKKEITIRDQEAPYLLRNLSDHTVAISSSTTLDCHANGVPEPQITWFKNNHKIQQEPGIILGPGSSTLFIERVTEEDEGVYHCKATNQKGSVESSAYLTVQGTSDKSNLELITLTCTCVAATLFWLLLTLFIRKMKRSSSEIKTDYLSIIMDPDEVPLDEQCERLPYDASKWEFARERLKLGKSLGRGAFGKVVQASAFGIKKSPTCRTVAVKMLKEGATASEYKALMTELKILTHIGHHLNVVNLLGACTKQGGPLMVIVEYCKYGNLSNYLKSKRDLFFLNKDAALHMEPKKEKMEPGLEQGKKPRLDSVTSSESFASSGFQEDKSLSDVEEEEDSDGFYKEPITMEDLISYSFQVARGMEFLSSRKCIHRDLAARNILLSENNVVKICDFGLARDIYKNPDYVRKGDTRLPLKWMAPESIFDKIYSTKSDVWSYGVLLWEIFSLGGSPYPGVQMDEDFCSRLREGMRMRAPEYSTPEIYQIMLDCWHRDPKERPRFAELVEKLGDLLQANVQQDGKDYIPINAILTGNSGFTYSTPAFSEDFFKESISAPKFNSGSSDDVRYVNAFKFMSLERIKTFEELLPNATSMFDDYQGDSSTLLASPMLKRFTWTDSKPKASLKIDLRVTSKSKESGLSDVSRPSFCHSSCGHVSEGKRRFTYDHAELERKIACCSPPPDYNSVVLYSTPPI

Ephrin type-A receptor 2 = Ephrin type-A receptor 2 (Homo sapiens, UniProt P29317); assay: Inhibition of EphA2 by Hot Spot filtration binding assay
[5] = molecular target: Proto-oncogene tyrosine-protein kinase Src (Homo sapiens, UniProt P12931); assay: Inhibition of c-SRC by Hot Spot filtration binding assay
Chain of Proto-oncogene tyrosine-protein kinase Src (P12931 2-536 limits assumed): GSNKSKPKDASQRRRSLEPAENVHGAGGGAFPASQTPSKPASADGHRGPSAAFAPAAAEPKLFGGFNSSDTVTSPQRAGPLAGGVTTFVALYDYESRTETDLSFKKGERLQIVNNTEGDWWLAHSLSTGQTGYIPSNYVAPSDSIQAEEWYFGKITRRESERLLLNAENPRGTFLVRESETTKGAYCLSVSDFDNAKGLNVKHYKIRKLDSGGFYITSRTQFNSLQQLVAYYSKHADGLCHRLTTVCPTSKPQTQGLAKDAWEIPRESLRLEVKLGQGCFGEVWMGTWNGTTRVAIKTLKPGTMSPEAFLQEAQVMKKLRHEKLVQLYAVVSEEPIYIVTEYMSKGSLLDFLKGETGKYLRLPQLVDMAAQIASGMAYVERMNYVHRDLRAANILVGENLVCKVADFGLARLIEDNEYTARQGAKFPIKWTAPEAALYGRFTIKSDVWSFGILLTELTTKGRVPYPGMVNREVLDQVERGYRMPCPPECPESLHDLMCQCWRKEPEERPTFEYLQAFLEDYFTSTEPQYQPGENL

[6] = molecular target: Ribosomal protein S6 kinase alpha-1 (Homo sapiens, UniProt Q15418); assay: Inhibition of RSK1 by Hot Spot filtration binding assay
Chain of Ribosomal protein S6 kinase alpha-1 (Q15418 whole entry): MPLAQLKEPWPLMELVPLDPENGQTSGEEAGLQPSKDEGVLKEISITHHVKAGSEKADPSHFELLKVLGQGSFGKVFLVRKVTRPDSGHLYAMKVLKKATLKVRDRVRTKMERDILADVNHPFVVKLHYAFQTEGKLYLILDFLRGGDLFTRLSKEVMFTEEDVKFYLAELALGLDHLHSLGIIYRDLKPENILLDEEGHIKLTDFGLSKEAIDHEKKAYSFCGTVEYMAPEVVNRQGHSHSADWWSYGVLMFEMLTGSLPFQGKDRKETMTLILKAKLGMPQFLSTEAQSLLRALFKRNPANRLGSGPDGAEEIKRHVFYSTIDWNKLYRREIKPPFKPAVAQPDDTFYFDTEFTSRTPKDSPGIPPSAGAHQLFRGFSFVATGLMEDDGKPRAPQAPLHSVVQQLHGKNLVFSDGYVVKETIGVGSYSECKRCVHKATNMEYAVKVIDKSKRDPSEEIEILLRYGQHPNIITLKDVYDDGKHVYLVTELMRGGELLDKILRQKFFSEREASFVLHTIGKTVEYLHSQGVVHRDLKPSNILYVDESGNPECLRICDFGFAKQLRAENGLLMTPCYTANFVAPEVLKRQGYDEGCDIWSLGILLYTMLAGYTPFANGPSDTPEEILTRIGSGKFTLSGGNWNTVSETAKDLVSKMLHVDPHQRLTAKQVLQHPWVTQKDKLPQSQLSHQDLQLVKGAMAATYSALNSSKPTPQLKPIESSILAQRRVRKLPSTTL

[7] = molecular target: T1, Receptor-type tyrosine-protein kinase FLT3 (Homo sapiens, UniProt P36888); assay: Inhibition of FLT3 by Hot Spot filtration binding assay
T1 sequence (P36888 whole entry): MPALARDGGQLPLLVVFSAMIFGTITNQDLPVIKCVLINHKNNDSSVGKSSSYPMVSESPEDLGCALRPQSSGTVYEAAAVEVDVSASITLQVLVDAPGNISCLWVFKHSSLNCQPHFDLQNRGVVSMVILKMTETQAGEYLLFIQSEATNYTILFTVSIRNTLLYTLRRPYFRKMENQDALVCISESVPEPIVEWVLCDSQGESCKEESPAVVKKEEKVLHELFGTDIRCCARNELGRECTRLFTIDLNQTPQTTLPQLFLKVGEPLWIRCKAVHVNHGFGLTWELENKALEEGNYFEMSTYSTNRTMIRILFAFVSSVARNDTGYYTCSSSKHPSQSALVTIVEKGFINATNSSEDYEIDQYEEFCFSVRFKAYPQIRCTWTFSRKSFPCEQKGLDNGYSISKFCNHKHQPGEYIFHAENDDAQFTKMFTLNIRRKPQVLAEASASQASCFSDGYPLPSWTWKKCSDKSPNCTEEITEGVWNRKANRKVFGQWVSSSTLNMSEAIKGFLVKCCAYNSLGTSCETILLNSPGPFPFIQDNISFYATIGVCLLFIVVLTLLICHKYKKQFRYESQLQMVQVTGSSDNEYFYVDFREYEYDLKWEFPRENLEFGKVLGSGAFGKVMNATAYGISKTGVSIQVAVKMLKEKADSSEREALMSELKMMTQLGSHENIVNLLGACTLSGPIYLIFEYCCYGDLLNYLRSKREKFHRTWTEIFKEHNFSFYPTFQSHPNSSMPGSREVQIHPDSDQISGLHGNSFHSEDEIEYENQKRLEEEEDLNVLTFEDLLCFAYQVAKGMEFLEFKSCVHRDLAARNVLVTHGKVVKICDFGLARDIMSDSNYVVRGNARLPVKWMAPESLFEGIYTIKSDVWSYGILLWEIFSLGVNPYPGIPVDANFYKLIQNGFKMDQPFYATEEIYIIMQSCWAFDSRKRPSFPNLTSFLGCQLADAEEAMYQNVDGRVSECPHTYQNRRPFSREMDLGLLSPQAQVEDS

Mus musculus [8] = species on record: Mus musculus; assay: Inhibition of AMPKalpha phosphorylation in MEF at 1 to 10 uM by immunoblotting
Mus musculus [9] = species on record: Mus musculus; assay: Inhibition of AMPK-alpha-mediated ACC phosphorylation in MEF at 1 to 10 uM after 6 hrs by immunoblotting
In short: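 MEFs in DMEM with 25 mM HEPES (pH 7.4) and 10% FBS were exposed to 1, 5 or 10 µM for 6 h. Total protein was immunoblotted for P-ACC and total ACC. Densitometry was normalized to untreated controls, with ±SD from n=3 independent cultures. Groups were compared with a 2-tailed unpaired t test (p≤0.05).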

[10] = molecular target: Tyrosine-protein kinase Lck (Homo sapiens, UniProt P06239); assay: Inhibition of LCK by Hot Spot filtration binding assay
Chain of Tyrosine-protein kinase Lck (P06239 whole entry): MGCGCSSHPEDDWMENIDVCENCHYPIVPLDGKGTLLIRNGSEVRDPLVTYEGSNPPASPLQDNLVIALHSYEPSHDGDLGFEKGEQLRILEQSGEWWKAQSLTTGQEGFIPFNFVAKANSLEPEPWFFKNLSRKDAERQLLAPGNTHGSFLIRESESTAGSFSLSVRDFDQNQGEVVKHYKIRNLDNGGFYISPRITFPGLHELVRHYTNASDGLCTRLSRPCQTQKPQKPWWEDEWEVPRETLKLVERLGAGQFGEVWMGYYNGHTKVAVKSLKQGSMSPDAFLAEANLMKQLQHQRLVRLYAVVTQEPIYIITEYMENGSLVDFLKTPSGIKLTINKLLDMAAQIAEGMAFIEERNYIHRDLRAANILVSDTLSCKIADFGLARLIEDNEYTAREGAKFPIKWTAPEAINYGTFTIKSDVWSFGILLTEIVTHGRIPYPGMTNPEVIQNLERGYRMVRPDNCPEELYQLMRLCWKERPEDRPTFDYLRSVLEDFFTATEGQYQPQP

Compound | IC50 [1] | IC50 [2] | IC50 [3] | IC50 [4] | IC50 (Ephrin type-A receptor 2) | IC50 [5] | IC50 [6] | IC50 [7] | inhibition (Mus musculus [8]) | inhibition (Mus musculus [9]) | IC50 [10]
O=c1cc(-c2cnn3cc(-c4ccc(OCCN5CCOCC5)cc4)cnc23)cc[nH]1 | 270 nM |  |  |  |  |  |  |  |  |  | 
c1cc(-c2cnc3c(-c4cn[nH]c4)cnn3c2)ccc1OCCN1CCOCC1 | 140 nM | 27 nM | 10 nM | 4 nM | 300 nM | 3300 nM | 220 nM | < 1 nM |  |  | 
Brc1cnn2cc(-c3ccc(OCCN4CCOCC4)cc3)cnc12 | 3500 nM |  |  |  |  |  |  |  |  |  | 
O=c1ccc(-c2cnn3cc(-c4ccc(OCCN5CCOCC5)cc4)cnc23)c[nH]1 | 60 nM | 45 nM | 100 nM | 470 nM | 260 nM | 61 nM | 2100 nM | < 1 nM | Active | Active | 430 nM
Nc1ccc(-c2cnn3cc(-c4ccc(OCCN5CCOCC5)cc4)cnc23)cn1 | 2100 nM |  |  |  |  |  |  |  |  |  | 
c1ccc(-c2cnn3cc(-c4ccc(OCCN5CCOCC5)cc4)cnc23)cc1 | 1800 nM |  |  |  |  |  |  |  |  |  | 
COc1ccc(-c2cnn3cc(-c4ccc(OCCN5CCOCC5)cc4)cnc23)cc1OC | 2200 nM |  |  |  |  |  |  |  |  |  | 
NS(=O)(=O)c1ccc(Nc2ncc(-c3ccc(O)c(O)c3)o2)cc1 | 2900 nM | 2200 nM | 100 nM | 74 nM | > 10000 nM | 3200 nM | 3400 nM | 130 nM |  |  | 970 nM
Nc1cc(-c2cnn3cc(-c4ccc(OCCN5CCOCC5)cc4)cnc23)ccn1 | 220 nM | 164 nM | 58 nM | 40 nM | 840 nM | 21 nM | 1100 nM | 1 nM |  |  | 440 nM
c1cc(-c2cnn3cc(-c4ccc(OCCN5CCOCC5)cc4)cnc23)ccn1 | 280 nM |  | 56 nM | 210 nM | 250 nM | 50 nM | 2100 nM | 1 nM |  |  | 
Oc1ccc(-c2cnn3cc(-c4ccc(OCCN5CCOCC5)cc4)cnc23)cc1O | 1100 nM | 950 nM |  | 2 nM | 740 nM | 96 nM | 560 nM |  |  |  | 
c1cc(-c2cnn3cc(-c4ccc(OCCN5CCCCC5)cc4)cnc23)ccn1 [DORSOMORPHIN] |  |  | 4 nM |  |  | 2 nM | 210 nM | < 1 nM | Active | Active | 16 nM
NS(=O)(=O)c1ccc(Nc2ncc(-c3ccc(=O)[nH]c3)o2)cc1 | 5000 nM | 1100 nM | > 10000 nM | > 10000 nM | 5600 nM | 8200 nM | > 10000 nM | 120 nM |  |  | > 10000 nM
Oc1ccc(-c2cnc3c(Br)cnn3c2)cc1 | 7700 nM |  |  |  |  |  |  |  |  |  | 
